# The source made the active and inactive calls.
# Tests used:
# Candida orthopsilosis [1] = test: Antimicrobial activity against Candida orthopsilosis BR-A38 grown as planktonic cell after 48 hrs by XTT reduction assay; format: functional; settings: Lodderomyces orthopsilosis
# How it was run: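 Planktonic broth microdilution followed CLSI M27-A2, with caspofungin dissolved in water. After 48 h, XTT-menadione was added to the wells and plates were kept 1 h at 35°C in the dark. Plates were then centrifuged and supernatant A490 was read. MIC was the lowest concentration giving a 50% decrease in metabolic activity versus drug-free control. Paradoxical growth was defined as ≥20% of control activity above the MIC.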
# Candida tropicalis = test: Antimicrobial activity against Candida tropicalis BR-A18 grown as planktonic cell assessed as paradoxical growth after 48 hrs by XTT reduction assay; format: functional, organism-based
# How it was run: (§1)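 Planktonic broth microdilution followed CLSI M27-A2, with caspofungin dissolved in water. After 48 h, XTT-menadione was added to each well and plates were incubated 1 h at 35°C in the dark. Cells were pelleted by centrifugation and the supernatant was read at 490 nm. MIC was the lowest concentration giving a 50% drop in metabolic activity versus the drug-free control. PG was ≥20% of drug-free activity above the MIC.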
# Candida parapsilosis [2] = test: Antimicrobial activity against Candida parapsilosis BR-A27 grown as planktonic cell assessed as paradoxical growth after 48 hrs by XTT reduction assay; format: functional, organism-based; how it was run: as §1
# Candida parapsilosis [3] = test: Antimicrobial activity against Candida parapsilosis BR-A30 grown as biofilm after 48 hrs by XTT reduction assay; format: functional; settings: Lodderomyces parapsilosis
# How it was run: (§2)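 Clinical isolates were grown overnight (18 h, 35°C, 120 rpm) in RPMI 1640 with MOPS, pH 7.0, then washed and set to ~1 × 10^7 cells/ml. Cells attached for 1.5 h at 37°C, 75 rpm, then biofilms grew 24 h. Caspofungin was given as doubling dilutions of 2–1,024 μg/ml for 48 h at 35°C, 75 rpm. Read-out was XTT-menadione in PBS, 1 h at 35°C in the dark, A490, cell-free blank subtracted. MIC was a 50% drop in activity versus drug-free; PG was >50% of control above MIC. Run in duplicate.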
# Candida orthopsilosis [4] = test: Antimicrobial activity against Candida orthopsilosis BR-A32 grown as biofilm after 48 hrs by XTT reduction assay; format: functional; settings: Lodderomyces orthopsilosis
# How it was run: (§3)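 Isolates were grown on Sabouraud agar (30°C, 24 h), then overnight in RPMI 1640 with MOPS, pH 7.0, at 35°C with shaking. Cells were washed and set to ~1 × 10^7 cells/ml, attached 1.5 h at 37°C, and grown 24 h. Biofilms were then exposed to caspofungin in 10 twofold dilutions (2–1,024 μg/ml) for 48 h at 35°C with shaking. Read-out was XTT-menadione, 1 h, 35°C, dark, A490, cell-free blank subtracted. MIC was the 50% drop in activity versus drug-free control. Tested in duplicate.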
# Candida orthopsilosis [5] = test: Antimicrobial activity against Candida orthopsilosis BR-A34 grown as biofilm after 48 hrs by XTT reduction assay; format: functional; settings: Lodderomyces orthopsilosis; how it was run: as §3
# Candida albicans [6] = test: Antimicrobial activity against Candida albicans BR-A4 grown as biofilm assessed as concentration producing paradoxical growth after 48 hrs by XTT reduction assay; format: functional
# How it was run: (§4)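 Sabouraud-grown cells were shaken overnight (18 h, 120 rpm, 35°C) in RPMI 1640 with MOPS at pH 7.0, then washed and set at ~1 × 10^7 cells/ml. Attachment lasted 1.5 h at 37°C, and growth ran 24 h before challenge. Caspofungin was added in RPMI at 2–1,024 μg/ml (10 doublings) for 48 h at 35°C with shaking. XTT-menadione was read at 490 nm after 1 h at 35°C in the dark, with blank wells subtracted. MIC was taken as 50% reduction versus drug-free wells, and PG as >50% of control above MIC. Assays were run in duplicate.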
# Candida parapsilosis [7] = test: Antimicrobial activity against Candida parapsilosis BR-A28 grown as biofilm assessed as concentration producing paradoxical growth after 48 hrs by XTT reduction assay; format: functional; how it was run: as §2
# Candida metapsilosis = test: Antimicrobial activity against Candida metapsilosis BR-A43 grown as biofilm assessed as concentration producing paradoxical growth after 48 hrs by XTT reduction assay; format: functional; how it was run: as §4
# Candida albicans [8] = test: Effect on morphology in Candida albicans grown as planktonic cells assessed as inhibition of hyphae and pseudohyphae at 16 ug/ml after 48 hrs; format: functional, organism-based
# How it was run: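 Cells were taken from caspofungin-containing and drug-free wells of the planktonic broth microdilution test after 48 h. They were examined by light microscopy at ×400.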
smiles,measurement,setting,value
CC[C@H](C)C[C@H](C)CCCCCCCCC(=O)N[C@H]1C[C@@H](O)[C@@H](NCCN)NC(=O)[C@@H]2[C@@H](O)CCN2C(=O)[C@H]([C@H](O)CCN)NC(=O)[C@H]([C@H](O)[C@@H](O)c2ccc(O)cc2)NC(=O)[C@@H]2C[C@@H](O)CN2C(=O)[C@H]([C@@H](C)O)NC1=O [CASPOFUNGIN],MIC,Candida orthopsilosis [1],2 µg/mL
same,Activity,Candida tropicalis,Active
same,Activity,Candida parapsilosis [2],inactive
same,MIC,Candida parapsilosis [3],256 µg/mL
same,MIC,Candida orthopsilosis [4],2 µg/mL
same,MIC,Candida orthopsilosis [5],2 µg/mL
same,Activity,Candida albicans [6],16 µg/mL
same,Activity,Candida parapsilosis [7],16 µg/mL
same,Activity,Candida metapsilosis,16 µg/mL
same,Activity,Candida albicans [8],Active
